RGS4 inh = RGS4 inhibitors, primary screen, cell-based, HEK293 M3R inducible RGS4, calcium flux; Fluo-4 calcium flux; active compounds read high; triggered by carbachol at its EC20; B-score at 10 µM; 310,000 tested, 0.45% active; Regulator of G-protein signaling 4 (Homo sapiens), P49798;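 active = B-score, a plate-corrected calcium signal, over three deviations above library mean, with baseline fluorescence within five deviations of library mean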;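 note: RGS4 expression induced by doxycycline in cells with stable M3 receptor; B-score is computed from the integrated fluorescence ratio over baseline after carbachol; higher B-score means a larger calcium signal and so more RGS4 inhibition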
Target sequence (P49798 whole entry, looked up): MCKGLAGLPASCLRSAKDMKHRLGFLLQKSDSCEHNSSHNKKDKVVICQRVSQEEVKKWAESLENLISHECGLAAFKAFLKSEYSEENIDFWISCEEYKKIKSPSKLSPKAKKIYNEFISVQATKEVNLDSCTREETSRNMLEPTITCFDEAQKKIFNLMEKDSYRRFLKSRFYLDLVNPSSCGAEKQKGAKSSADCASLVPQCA
MrgX1 ag = agonists of human MrgX1 receptor, primary screen, HEK293 cells, Fluo-4 calcium flux. Mas-related G-protein coupled receptor member X1 (Homo sapiens), Q96LB2. Fluo-4 calcium fluorescence, agonist mode; active compounds read high. B-score at 10 µM. 310,000 tested, 0.44% active;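 active = calcium response B-score plate-corrected fluorescence ratio at least 3 library SD, with starting fluorescence B-score inside 5 SD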
Target sequence (Q96LB2 whole entry, looked up): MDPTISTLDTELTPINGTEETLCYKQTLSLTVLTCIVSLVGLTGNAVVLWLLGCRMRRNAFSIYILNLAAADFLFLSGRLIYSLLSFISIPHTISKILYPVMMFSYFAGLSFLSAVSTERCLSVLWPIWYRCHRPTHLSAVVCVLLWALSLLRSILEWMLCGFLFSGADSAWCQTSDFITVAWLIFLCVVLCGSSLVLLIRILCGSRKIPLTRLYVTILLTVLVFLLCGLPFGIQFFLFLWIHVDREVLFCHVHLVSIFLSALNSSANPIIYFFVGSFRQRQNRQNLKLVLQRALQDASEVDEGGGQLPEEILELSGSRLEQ
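Assay system: stable human MrgX1 HEK293 cell line. Quantity: 15,000 cells per well. Schedule: cells plated overnight, dye loaded 0.5 h 37 °C, 0.5 h room temperature. Detection: Fluo-4 NW calcium-flux fluorescence, kinetic read. Read-out basis: peak-minus-minimum fluorescence over baseline, converted to B scores. Control set: positive and negative control wells on each plate.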
RGS4 act = RGS4 potentiators or activators, primary screen, cell-based, HEK293 M3R inducible RGS4, calcium flux. carbachol calcium flux Fluo4; active compounds read low. AID 463111, 2010. 310,000 tested, 0.92% active. B-score at 10 µM;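 active = B-score of the integrated calcium signal more than 4 SD below the library mean, with starting fluorescence not abnormally high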;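 note: negative B-score means reduced calcium response which marks RGS4 activation or potentiation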
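Detection: kinetic calcium fluorescence imaging with Fluo4-AM dye, 2 µM / Material: HEK293 cells with stable M3R and inducible RGS4 / Schedule: recording 10 s baseline at 1 Hz, 100 s post-agonist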
MrgX1 antagonist = antagonists of human MrgX1 receptor, primary screen, HEK293 cells, Fluo-4 calcium flux. Mas-related G-protein coupled receptor member X1 (Homo sapiens), Q96LB2. AID 588676, 2011. B-score at 10 µM. BAM8-22 antagonism; active compounds read low. 310,000 tested, 1.3% active;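 active = calcium-response B-score plate-corrected more than 3 library SD below zero, starting fluorescence within 5 deviations, no agonist response on first addition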;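 note: peak minus trough fluorescence over baseline after final BAM8-22 challenge near maximal dose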
MrgX1 PAM = positive allosteric modulators of MrgX1, primary screen, HEK293 cells, Fluo-4 calcium flux. Mas-related G-protein coupled receptor member X1 (Homo sapiens), Q96LB2. FDSS; active compounds read high. B-score at 10 µM. 310,000 tested, 0.63% active. AID 588675, 2011;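 active = plate-corrected calcium response at least 3 library SD above typical, normal starting fluorescence, not activating the receptor alone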;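 note: compound read alongside a low EC10 to EC30 dose of BAM8-22 agonist; peak minus trough fluorescence over baseline measured at the second addition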
MrgX1 antag conf = MrgX1 receptor antagonists, duplicate retest, confirmation, HEK293 cells, Fluo-4 calcium flux | shares compounds with MrgX1 antagonist | BAM8-22 calcium flux; active compounds read low | remaining BAM8-22 calcium response % of control (active compounds read low), % at 10 µM | 2,300 tested, 19% active | AID 602420, 2012;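 active = remaining agonist calcium response no higher than 100% minus 3 SD of agonist-only control wells, with starting fluorescence near control levels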;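 note: agonist BAM8-22 given at a near maximal EC90 to ECmax level; peak minus minimum fluorescence divided by baseline after agonist addition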
HEK293 Ca flux = nonspecific calcium signal in parental HEK293, confirmation, counter-screen for MrgX1 antagonist project, parental HEK293 cells, Fluo-4 calcium flux | shares compounds with MrgX1 antagonist | Fluo-4 calcium fluorescence, FDSS | fluorescence ratio F(max-min)/F0 at 10 µM | 4,000 tested, 2% active;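 active = duplicate-averaged calcium fluorescence ratio at least three times the standard deviation of buffer wells, a nonspecific response in parental cells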
HEK293 Ca counter = calcium response in parental HEK293 cells, primary screen, counter-screen for MrgX1 allosteric activator project, cell-based, Fluo-4 calcium flux, duplicate; 4,000 tested, 0.4% active; Fluo-4 fluorescence ratio; active compounds read high; fluorescence ratio F(max-min)/F0 at 10 µM; shares compounds with MrgX1 antagonist;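 active = calcium fluorescence ratio, averaged over duplicates, at least 3 SD of the buffer-well ratio, meaning a nonspecific response in receptor-free cells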;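 note: untransfected parental HEK293 lacking MrgX1 used as counterscreen for MrgX1 allosteric activators; fluorescence change taken during the second addition on a kinetic imager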
HEK293 Ca cntr2 = calcium response in parental HEK293 cells, primary screen, counter-screen for MrgX1 agonist project, cell-based, Fluo-4 calcium flux, duplicate, agonist mode. shares compounds with MrgX1 antagonist. Fluo-4 calcium fluorescence (FDSS); active compounds read high. fluorescence ratio F(max-min)/F0 at 10 µM. 4,000 tested, 8.7% active;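 active = calcium fluorescence ratio at least three times the spread of buffer wells, meaning a non-specific response in parental cells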
* hit, by the source's call; i = inactive; . = no result shown; ! = a repeat was not active. Sampled rows, rich in hits. Any-hit rate of the full collection: about 3.5%.

SMILES | RGS4 inh | MrgX1 ag | RGS4 act | MrgX1 antagonist | MrgX1 PAM | MrgX1 antag conf | HEK293 Ca flux | HEK293 Ca counter | HEK293 Ca cntr2
Cc1ccc(Cc2nc(-c3cccnc3)no2)cc1 | i | i | i | -4.8* | i | i | i | i | i
Cc1cc2ncc(-c3cccs3)nc2cc1C | i | i | i | i | i | . | . | . | .
CCCCCCCOC(=O)C1=C(C)Nc2ncnn2C1c1cccs1 (stereo unspecified) | i | i | i | i | i | . | . | . | .
NS(=O)(=O)c1ccc(CNC(=O)c2cc(=O)c3ccccc3o2)cc1 | i | i | i | i | i | . | . | . | .
COC(=O)c1cccc(NC(=O)c2ccc3c(c2)C(=O)N(C(C)(C)C)C3=O)c1 | i | i | i | -4.7* | i | i | i | i | i
COC(=O)/C(=C\Nc1ccccc1N)c1ncc(C(F)(F)F)cc1Cl | i | i | i | -4.5* | i | i | i | i | i
Cc1nc2nc(C)c(CCC(=O)N3CCOCC3)c(C)n2n1 | i | i | i | -5.3* | i | i | i | i | 68*
CSc1nnc(C)c(=O)n1COC(=O)COc1ccc(Cl)cc1Cl | i | i | i | i | i | . | . | . | .
NS(=O)(=O)c1ccc(-n2nncc2C23CC4CC(CC(C4)C2)C3)cc1 | i | i | i | -7.3* | i | i | i | i | i
CC1=C(C(=O)Nc2ccccn2)C(c2cn(C)nc2C)C2=C(CCCC2=O)N1 (stereo unspecified) | i | i | i | -4.9* | i | i | i | i | i
CCCC(=O)Nc1c(-c2ccccc2Cl)c(=O)c2ccccc2n1C | i | i | i | i | i | . | . | . | .
COC(=O)c1cc(=O)n(Cc2ccc(OC)c(OC)c2)c(=Nc2ccc(F)cc2)s1 | i | i | i | i | i | . | . | . | .
CC(=O)c1ccc(NC(=S)NC(C)c2ccc(Cl)cc2Cl)cc1 (stereo unspecified) | i | i | i | -10* | i | i | i | i | i
O=C(Nc1ccc(Cl)c(Cl)c1)Nc1ccccc1O | i | i | i | -5.5* | i | i | i | i | i
CCOC(=O)C1=C(C)N(c2ccc(C)cc2)C(=O)/C1=C\c1ccc(O)c(OC)c1 | i | i | i | i | i | . | . | . | .
Cc1cc(NC(=O)CSc2ccc(-c3ccc(Br)cc3)nn2)no1 | i | i | i | -8.2* | i | i | i | i | i
COc1ccc(C(=O)NC2CC2)cc1OC1CCN(Cc2ccc(F)cc2F)CC1 | i | i | i | -5.6* | i | i | i | i | i
CC(C)(C)c1ccc(C(=O)N2CCC(C(=O)NCc3ccncc3)CC2)cc1 | i | i | i | -5.2* | i | i | i | i | i
Cc1sc(NC(=O)C2CCCCC2C(=O)O)c(C(N)=O)c1-c1ccccc1 (stereo unspecified) | i | i | i | i | i | . | . | . | .
NC(=S)Nc1ccc(Cl)cc1Cl | i | i | i | -6.5* | i | i | i | i | i
CCCCCCCNC(=O)C1(CC2CC(c3ccc(Cl)cc3)=NO2)CCN(C(=O)OC(C)(C)C)CC1 (stereo unspecified) | i | i | i | i | i | . | . | . | .
Cc1cc(=O)oc2c3c(cc(OCC(=O)NCc4ccncc4)c12)OC(C)(C)CC3 | i | i | i | -4.9* | i | 76%* | i | i | i
O=C(COc1coc(CN2CCN(c3ccccc3)CC2)cc1=O)NC1CCCCC1 | i | i | i | i | i | . | . | . | .
CC(C)c1ccc(NC(=O)NCc2cccnc2)cc1 | i | i | i | i | i | . | . | . | .
CC1CCN(CCOc2cccc(Br)c2)CC1 | i | i | i | i | i | . | . | . | .
SMILES | RGS4 inh | MrgX1 ag | RGS4 act | MrgX1 antagonist | MrgX1 PAM | MrgX1 antag conf | HEK293 Ca flux | HEK293 Ca counter | HEK293 Ca cntr2
Cc1nc(-c2nc(-c3c(C(=O)NNC(=O)c4ccc(Cl)cc4)noc3C)cs2)cs1 | i | i | i | i | i | . | . | . | .
COc1ccc(Cc2nc3ccc(C(=O)NCC(C)(C)OC)cc3o2)cc1 | i | i | i | -6.3* | i | i | i | i | i
COc1ccc(-c2noc(CSc3nc(N)c(-c4ccccc4)c(=O)[nH]3)n2)cc1 | i | i | i | -7.1* | i | 75%* | i | i | i
Cc1ccccc1Cc1c(C)nc2c(C(=O)NCc3ccc4c(c3)OCO4)cnn2c1C | i | i | i | -4.8* | i | i | i | i | i
COc1ccccc1C(=O)N1C(CC(=O)Nc2cc(Cl)ccc2C)C(=O)NC2CCCCC21 (stereo unspecified) | i | i | i | -4.7* | i | i | i | i | i
Cc1cccc(N2CC(C(=O)Nc3nnc(SCC(=O)N4CCOCC4)s3)CC2=O)c1 (stereo unspecified) | i | i | i | i | i | . | . | . | .
O=C(NCc1ccc(F)cc1)C(c1ccccc1)N(CC1CCCO1)C(=O)Cn1nnc2ccccc21 (stereo unspecified) | i | i | i | i | i | . | . | . | .
Cc1ccc(C2C3=C(CCCC3=O)N=C3c4ccccc4C(=O)C32)cc1 (stereo unspecified) | i | i | i | -16* | i | i | i | i | i
O=C(CSc1nc(-c2ccccc2)nn1C(=O)c1ccccc1)Nc1cccc([N+](=O)[O-])c1 | i | i | i | -4.8* | i | . | . | . | .
Cc1ccc(-c2nc3cccnc3o2)cc1NC(=O)COc1ccc(C(C)(C)C)cc1 | i | i | -8.2* | -12* | i | 83%* | i | i | i
